This note sets out measurements from ChEMBL document CHEMBL1667759, “Molecular modeling study and synthesis of quinazolinone-arylpiperazine derivatives as α1-adrenoreceptor antagonists” (Eur J Med Chem, 2011).

Where a name gives a salt, the structure may show the parent alone.

Assay type in all cases: functional
In assay [1] the test system is Felis catus. The assay can be described thus: Hypotensive activity in normotensive cat assessed as reduction in systolic blood pressure at 500 mg/kg, iv. Particulars: Artery. The gist of the method: (§1)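 Male cats (2e3 kg), acclimatized 7 days at 22 °C with 12 h light/dark cycle; groups of six. Single 500 mg/kg dose injected via femoral vein, flushed with 1 mL saline. Systolic and diastolic pressure recorded with mercury manometer on smoked kymograph; mean ± SD and % change versus control, significance by one-way ANOVA at P < 0.05. Experiments run 8–10 a.m.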

Assay [2] has as its system Felis catus. The assay can be described thus: Hypotensive activity in normotensive cat assessed as reduction in diastolic blood pressure at 500 mg/kg, iv. Particulars: Artery. The gist of the method: as §1
The species entered for another assay is Rattus norvegicus. The assay can be described thus: Vasodilatory activity in Wistar rat aortic rings without endothelium assessed as reduction in norepinephrine hydrochloride-induced vasoconstriction. Particulars: Wister, Aorta. Put shortly: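 Thoracic aortic rings from male Wister rats (250e350 g), killed by cervical dislocation and bleeding after light ether anaesthesia. Contraction to norepinephrine hydrochloride (10^-6 M) measured before and after increasing compound concentrations; compounds dissolved in DMSO (0.01 M stock), with DMSO-alone controls. IC50 = concentration giving 50% reduction of maximal NE contracture, derived by best-fit line.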

As a reminder, the inhibition in vivo is how much of the control response was suppressed. The term IC50 denotes the midpoint of a concentration-inhibition curve. Regarding `COc1ccccc1N1CCN(Cc2nc3ccccc3c(=O)[nH]2)CC1`, the inhibition in vivo at 500 mg/kg in the assay on Felis catus [1] was 23.7%; in the assay with Felis catus [2], 21.7%. In addition, in the assay filed under Rattus norvegicus, the IC50 amounted to 303 µM.
As for `CCOC(=O)c1nc2cc(OC)c(OC)cc2c(=O)n1NC(=O)CN1CCN(c2ccccc2OC)CC1`, the inhibition in vivo at 500 mg/kg stood at 2.22% in the assay on Felis catus [1] and 4.02% with Felis catus [2].
For the compound `CCOC(=O)c1nc2cc(OC)c(OC)cc2c(=O)n1NC(=O)CCN1CCN(c2ccccc2OC)CC1`, the inhibition in vivo at 500 mg/kg in the assay with Felis catus [1] amounted to 12.4%; with Felis catus [2] it was 13.9%. The IC50 in the assay listed under Rattus norvegicus came to 400 µM.
Take `COc1ccccc1N1CCN(CC(=O)Nn2c(C)nc3ccccc3c2=O)CC1`: the inhibition in vivo at 500 mg/kg in the assay with Felis catus [1] and in the assay on Felis catus [2] was 0% in each case.
Consider `COc1cc2nc(C)n(NC(=O)CN3CCN(c4ccccc4OC)CC3)c(=O)c2cc1OC`, for which the inhibition in vivo at 500 mg/kg in the assay with Felis catus [1] came to 3.13%; with Felis catus [2] it was 2.78%.
Consider `COc1cc2nc(C)n(NC(=O)CCN3CCN(c4ccccc4)CC3)c(=O)c2cc1OC`, for which the inhibition in vivo at 500 mg/kg in the assay with Felis catus [1] was 15.6%; with Felis catus [2], 13.9%.
On to `COc1cc2nc(C)n(NC(=O)CCN3CCN(c4ccccc4OC)CC3)c(=O)c2cc1OC`, for which the inhibition in vivo at 500 mg/kg came to 42.2% with Felis catus [1] and 40% with Felis catus [2]. Also, the IC50 in the assay filed under Rattus norvegicus stood at 201 µM.
Take `COc1cc2nc(C)n(NC(=O)CCN3CCN(c4ccc([N+](=O)[O-])cc4)CC3)c(=O)c2cc1OC`: the inhibition in vivo at 500 mg/kg in the assay with Felis catus [1] was found to be 5%; in the assay with Felis catus [2], 6.82%.
As for `COc1cc2nc(C)n(NC(=O)CCN3CCN(C(=O)c4ccco4)CC3)c(=O)c2cc1OC`, the figures for the inhibition in vivo at 500 mg/kg in the assay on Felis catus [1] and in the assay on Felis catus [2] were 9.38% and 11.1%, respectively.
As to `COc1cc2nc(N3CCN(C(=O)c4ccco4)CC3)nc(N)c2cc1OC` [PRAZOSIN HYDROCHLORIDE], the inhibition in vivo at 500 mg/kg in the assay on Felis catus [1] and with Felis catus [2] was 29% in each case. Further, the IC50 in the assay filed under Rattus norvegicus is 487 µM.
